Test results published in ChEMBL document CHEMBL1158008, “New bioactive flavonoids and stilbenes in cubé resin insecticide” (J Nat Prod, 1999).

Columns and labels:
[1] = test system: MCF7; experiment: Cytotoxicity against human MCF7 cells after 72 hrs; type: functional, cell-based; conditions: MCF7, 72 h
Procedure, shortened: (§1)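 Test compound added to cultured cells, 72 h incubation, then viability read by MTT (3-(4,5-dimethylthiazol-2-yl)-2,5-diphenyltetrazolium bromide) reduction. IC50 derived from eight replicates per assay.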

[2] = Inhibition of bovine NADH-ubiquinone oxidoreductase; set-up: species or system Bos taurus
Procedure, shortened: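 Bovine heart electron transport particles (inverted inner mitochondrial membrane vesicles, 40 µg protein) preincubated with compound 5 min at 25 °C in 50 mM phosphate pH 7.4, 250 mM sucrose. NADH added (28 µM final); activity followed as A340 loss over 3 min. IC50 from three experiments.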

[3] = Cytotoxicity against mouse Hepa1clc7 cells after 72 hrs; type: functional, cell-based; procedure, shortened: as §1

| SMILES | IC50 [2] [µM] | IC50 [1] [µM] | IC50 [3] [µM] |
| --- | --- | --- | --- |
| CC1(C)C=Cc2c(ccc(C(=O)/C=C/c3ccc(O)cc3)c2O)O1 | 4.9 | 27 | 10 |
| COc1cc(/C=C/c2ccc3c(c2)OC(C)(C)C=C3)cc(OC)c1OC | 4.9 | 24 | 7 |
| COc1cc(/C=C/c2ccc(O)cc2)cc2c1C=CC(C)(C)O2 | 5.3 | > 30 | 8.5 |
| COc1cc(/C=C/c2cc(OC)c3c(c2)OC(C)(C)C=C3)ccc1O | 8.1 | > 30 | 13 |
| COc1cc(OC)c(-c2coc3c4c(ccc3c2=O)OC(C)(C)[C@@H](O)[C@H]4O)cc1OC (relative stereo) | > 30 | > 30 | > 30 |
| O=c1c(-c2ccc(O)cc2)coc2cc(O)cc(O)c12 [GENISTEIN] | 35 | > 30 | 11 |
| Oc1ccc(/C=C/c2cc(O)cc(O)c2)cc1 [RESVERATROL] | 26 | > 30 | 11 |

The remaining molecules from weak to strong by IC50 [2], led by results:

| IC50 [2] [µM] | SMILES | IC50 [1] [µM] | IC50 [3] [µM] |
| --- | --- | --- | --- |
| 4.8 | COc1cc(/C=C/C(=O)c2ccc3c(c2O)C=CC(C)(C)O3)ccc1O | 10 | 5.9 |
| 2.6 | COc1ccc([C@@H]2CC(=O)c3cc(CC=C(C)C)c4c(c3O2)C=CC(C)(C)O4)cc1OC | 5.7 | 5.1 |
| 2.1 | COc1ccc([C@@H]2CC(=O)c3c(O)c(CC=C(C)C)c4c(c3O2)C=CC(C)(C)O4)cc1OC | 6.6 | 8.5 |
| 2 | COc1ccc([C@@H]2CC(=O)c3c(O)c(CC=C(C)C)c4c(c3O2)C=CC(C)(C)O4)cc1O | 6.9 | 3.9 |
| 0.68 | COc1cc([C@@H]2CC(=O)c3c(O)c(CC=C(C)C)c4c(c3O2)C=CC(C)(C)O4)ccc1O | 3 | 3.5 |
